Data published in PMC3546530 (Cancer prevention research (Philadelphia, Pa.), 2012).
Like-named read-outs stand apart in the source and are kept apart here.

Key:
[1] = system: β-catenin in HCT 116 cells; experiment: β-Catenin levels; assay type: cell-based, human; conditions: HCT 116, 100 μmol/L
In short: (§1)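 Cells were lysed in ice-cold membrane lysis buffer (Triton X-100, MgCl2, KCl, DTT, HEPES, NaF, protease inhibitors) or in nuclear lysis buffer (HEPES, NaCl, EDTA, 25% glycerol). Nuclear lysates were kept at 4° C with vortexing every 5 min for 1 h, then centrifuged. Protein was measured by Lowry, separated by 12% SDS-PAGE and moved to nitrocellulose. Blots were blocked in 5% BSA/0.05% Tween 20, probed with primary antibody overnight at 4° C and HRP secondary for 1 h, and read by ECL.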

[2] = system: HT-29, SW480, and HCT 116 colon tumor cell lines; experiment: Growth assay; assay type: cell-based; conditions: Homo sapiens, 72 h, read-out: growth inhibition IC50
In short: (§2)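 Colon tumor cells were kept in RPMI-1640 with 5% FBS and 4 mmol/L glutamine at 37° C, 5% CO2. They were plated at 5,000 per well, left to adhere overnight, and exposed for 72 h to a 2-log range of test compound. Viability was measured as ATP content by CellTiter-Glo, relative to vehicle.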

purified ovine COX-1 = purified ovine COX-1 (Ovis aries, UniProt P05979); experiment: COX-1 colorimetric activity assay; assay type: biochemical
purified ovine COX-1, sequence (P05979 25-600): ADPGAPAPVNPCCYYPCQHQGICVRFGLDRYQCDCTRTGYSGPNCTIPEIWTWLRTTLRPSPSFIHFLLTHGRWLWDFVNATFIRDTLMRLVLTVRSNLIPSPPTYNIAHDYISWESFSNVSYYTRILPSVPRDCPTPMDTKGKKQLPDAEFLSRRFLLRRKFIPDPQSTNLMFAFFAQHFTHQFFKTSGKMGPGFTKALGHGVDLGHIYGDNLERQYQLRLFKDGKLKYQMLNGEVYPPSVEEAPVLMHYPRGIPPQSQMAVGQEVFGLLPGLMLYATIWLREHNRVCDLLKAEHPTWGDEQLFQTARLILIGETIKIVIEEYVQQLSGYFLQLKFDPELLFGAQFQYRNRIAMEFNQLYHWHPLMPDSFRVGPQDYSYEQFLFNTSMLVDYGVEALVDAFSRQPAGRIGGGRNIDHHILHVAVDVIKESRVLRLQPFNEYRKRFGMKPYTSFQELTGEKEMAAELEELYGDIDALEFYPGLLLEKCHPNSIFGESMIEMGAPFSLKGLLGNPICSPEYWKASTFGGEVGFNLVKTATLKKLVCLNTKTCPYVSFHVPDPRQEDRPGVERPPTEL

purified ovine COX-2 = purified ovine COX-2 (Ovis aries, UniProt P79208); experiment: COX-2 colorimetric activity assay; assay type: biochemical
[3] = system: LPS-stimulated U937 promonocytic cells; experiment: PGE2 production assay; assay type: cell-based, human
In short: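 U937 promonocytic cells were differentiated with 10 nmol/L PMA for 48 h, washed, and plated at 1.0 × 10^6 cells per well to adhere overnight. They were stimulated with 10 μg/mL LPS and treated with test compound for 24 h. PGE2 in supernatants was measured by HTRF competitive FRET between a PGE2–d2 conjugate and an anti-PGE2 antibody.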

[4] = system: HCT 116 colon tumor cells; experiment: Proliferation assay; assay type: cell-based; conditions: Homo sapiens, HCT-116, 24 h, read-out: inhibition of cell proliferation
In short: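 HCT 116 cells were seeded at 1.5 × 10^6 per 10-cm dish overnight, then serum-starved for 24 h. Test compound or vehicle (0.1% DMSO) was added in RPMI-1640 with 5% serum for 4 h, followed by 16 μmol/L EdU (final) for a further 18 h. EdU incorporation was read with Click-iT Alexa Fluor 488 by flow cytometry, ≥5,000 events, in triplicate.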

[5] = system: HCT 116 colon tumor cells; experiment: Apoptosis assay; assay type: cell-based, human; conditions: 24 hours, vehicle 3%
In short: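 HCT 116 cells were seeded at 1 × 10^6 per 10-cm dish and grown 48 h, then treated with test compound or vehicle for 24 h. Floating and attached cells were pooled, fixed in 10% neutral buffered formalin on ice for 15 min, and stained for DNA strand breaks by APO-BrdU TUNEL with AlexaFluor-488. TUNEL-positive cells were counted by flow cytometry, ≥5,000 events, in triplicate.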

[6] = system: total cGMP hydrolysis in HT-29 whole-cell lysates; experiment: cGMP PDE activity in tumor cell lysate; assay type: biochemical, human; conditions: read-out: total cGMP hydrolysis IC50; HT-29 whole-cell lysate
In short: (§3)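 HT-29 cells were lysed in PDE activity buffer (20 mmol/L Tris-acetate, 5 mmol/L Mg acetate, 1 mmol/L EGTA, 1.0% Triton X-100, 50 mmol/L NaF, protease inhibitors, pH 7.4). Lysate protein was titrated to the mid portion of the activity curve.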

[7] = system: total cAMP hydrolysis in HT-29 whole-cell lysates; experiment: cAMP PDE activity in tumor cell lysate; assay type: biochemical, human; conditions: read-out: total cAMP hydrolysis IC50; HT-29 whole-cell lysate
In short: as §3

PDE1A = PDE1A (Homo sapiens, UniProt P54750); experiment: Recombinant PDE isozyme assay; assay type: biochemical
PDE1A, sequence (P54750 whole entry): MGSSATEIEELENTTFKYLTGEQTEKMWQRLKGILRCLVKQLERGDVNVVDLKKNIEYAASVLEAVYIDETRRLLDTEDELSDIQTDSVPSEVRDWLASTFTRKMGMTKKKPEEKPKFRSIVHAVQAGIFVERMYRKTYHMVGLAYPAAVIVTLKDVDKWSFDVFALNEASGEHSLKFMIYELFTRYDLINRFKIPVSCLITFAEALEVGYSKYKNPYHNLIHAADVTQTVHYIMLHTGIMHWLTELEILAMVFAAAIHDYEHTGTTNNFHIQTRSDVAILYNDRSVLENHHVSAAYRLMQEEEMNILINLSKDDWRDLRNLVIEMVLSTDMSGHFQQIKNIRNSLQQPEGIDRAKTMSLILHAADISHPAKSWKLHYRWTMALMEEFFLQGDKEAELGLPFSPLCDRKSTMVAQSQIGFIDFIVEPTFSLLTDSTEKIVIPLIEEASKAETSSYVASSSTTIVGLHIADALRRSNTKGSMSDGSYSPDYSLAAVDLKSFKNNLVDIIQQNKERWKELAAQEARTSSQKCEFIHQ
In short: (§4)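 Purified recombinant human PDE isozymes were assayed by IMAP fluorescence polarization, in which binding of hydrolysed nucleotide to immobilised metal complexes raises polarization.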

PDE1B = PDE1B (Homo sapiens, UniProt Q01064); experiment: Recombinant PDE isozyme assay; assay type: biochemical
In short: as §4

PDE1C = PDE1C (Homo sapiens, UniProt Q14123); experiment: Recombinant PDE isozyme assay; assay type: biochemical
PDE1C, sequence (Q14123 whole entry): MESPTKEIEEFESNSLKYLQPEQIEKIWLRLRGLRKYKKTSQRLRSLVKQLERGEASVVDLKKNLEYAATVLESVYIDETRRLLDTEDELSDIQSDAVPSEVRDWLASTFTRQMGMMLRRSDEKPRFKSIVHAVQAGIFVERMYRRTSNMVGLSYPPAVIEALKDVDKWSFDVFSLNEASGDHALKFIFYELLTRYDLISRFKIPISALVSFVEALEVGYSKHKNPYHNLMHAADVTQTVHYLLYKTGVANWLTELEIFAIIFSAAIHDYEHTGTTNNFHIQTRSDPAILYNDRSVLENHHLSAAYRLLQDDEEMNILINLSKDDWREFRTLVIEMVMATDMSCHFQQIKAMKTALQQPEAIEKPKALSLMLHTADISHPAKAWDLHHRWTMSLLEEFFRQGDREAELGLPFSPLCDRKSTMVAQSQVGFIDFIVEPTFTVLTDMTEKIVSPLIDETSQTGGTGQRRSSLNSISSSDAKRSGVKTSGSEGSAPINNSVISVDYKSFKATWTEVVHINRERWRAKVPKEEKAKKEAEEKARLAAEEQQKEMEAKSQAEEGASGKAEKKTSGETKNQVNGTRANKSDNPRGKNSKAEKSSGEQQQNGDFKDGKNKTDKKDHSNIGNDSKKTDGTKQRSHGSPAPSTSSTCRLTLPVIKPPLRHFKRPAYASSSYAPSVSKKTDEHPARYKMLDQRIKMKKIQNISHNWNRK
In short: as §4

PDE2A = PDE2A (Homo sapiens, UniProt O00408); experiment: Recombinant PDE isozyme assay; assay type: biochemical
PDE2A, sequence (O00408 whole entry): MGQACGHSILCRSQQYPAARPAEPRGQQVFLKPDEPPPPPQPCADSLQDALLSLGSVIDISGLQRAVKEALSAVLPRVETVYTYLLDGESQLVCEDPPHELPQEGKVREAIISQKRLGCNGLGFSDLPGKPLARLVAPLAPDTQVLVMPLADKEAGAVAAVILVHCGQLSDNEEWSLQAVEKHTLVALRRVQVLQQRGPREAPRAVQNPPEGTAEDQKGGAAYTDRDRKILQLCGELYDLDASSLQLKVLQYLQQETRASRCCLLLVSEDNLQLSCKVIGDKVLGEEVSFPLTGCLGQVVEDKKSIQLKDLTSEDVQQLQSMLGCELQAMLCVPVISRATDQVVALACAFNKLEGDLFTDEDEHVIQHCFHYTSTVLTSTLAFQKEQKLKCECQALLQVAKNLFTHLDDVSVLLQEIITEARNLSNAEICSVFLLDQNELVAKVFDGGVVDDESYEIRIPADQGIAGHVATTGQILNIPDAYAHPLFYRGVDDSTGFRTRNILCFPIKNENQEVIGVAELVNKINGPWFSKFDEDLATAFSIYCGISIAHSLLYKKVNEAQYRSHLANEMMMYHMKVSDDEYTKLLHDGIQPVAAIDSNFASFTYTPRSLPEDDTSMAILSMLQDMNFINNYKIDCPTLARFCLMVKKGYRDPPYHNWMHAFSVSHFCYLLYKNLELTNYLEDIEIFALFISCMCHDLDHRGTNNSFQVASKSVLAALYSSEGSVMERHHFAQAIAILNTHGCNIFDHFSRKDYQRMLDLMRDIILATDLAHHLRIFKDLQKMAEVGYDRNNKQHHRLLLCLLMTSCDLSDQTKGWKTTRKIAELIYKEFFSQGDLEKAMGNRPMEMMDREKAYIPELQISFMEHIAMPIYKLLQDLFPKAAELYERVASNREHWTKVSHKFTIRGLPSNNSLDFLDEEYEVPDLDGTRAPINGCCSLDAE

PDE3A = PDE3A (Homo sapiens, UniProt Q14432); experiment: Recombinant PDE isozyme assay; assay type: biochemical
In short: as §4

PDE3B = PDE3B (Homo sapiens, UniProt Q13370); experiment: Recombinant PDE isozyme assay; assay type: biochemical
PDE3B, sequence (Q13370 whole entry): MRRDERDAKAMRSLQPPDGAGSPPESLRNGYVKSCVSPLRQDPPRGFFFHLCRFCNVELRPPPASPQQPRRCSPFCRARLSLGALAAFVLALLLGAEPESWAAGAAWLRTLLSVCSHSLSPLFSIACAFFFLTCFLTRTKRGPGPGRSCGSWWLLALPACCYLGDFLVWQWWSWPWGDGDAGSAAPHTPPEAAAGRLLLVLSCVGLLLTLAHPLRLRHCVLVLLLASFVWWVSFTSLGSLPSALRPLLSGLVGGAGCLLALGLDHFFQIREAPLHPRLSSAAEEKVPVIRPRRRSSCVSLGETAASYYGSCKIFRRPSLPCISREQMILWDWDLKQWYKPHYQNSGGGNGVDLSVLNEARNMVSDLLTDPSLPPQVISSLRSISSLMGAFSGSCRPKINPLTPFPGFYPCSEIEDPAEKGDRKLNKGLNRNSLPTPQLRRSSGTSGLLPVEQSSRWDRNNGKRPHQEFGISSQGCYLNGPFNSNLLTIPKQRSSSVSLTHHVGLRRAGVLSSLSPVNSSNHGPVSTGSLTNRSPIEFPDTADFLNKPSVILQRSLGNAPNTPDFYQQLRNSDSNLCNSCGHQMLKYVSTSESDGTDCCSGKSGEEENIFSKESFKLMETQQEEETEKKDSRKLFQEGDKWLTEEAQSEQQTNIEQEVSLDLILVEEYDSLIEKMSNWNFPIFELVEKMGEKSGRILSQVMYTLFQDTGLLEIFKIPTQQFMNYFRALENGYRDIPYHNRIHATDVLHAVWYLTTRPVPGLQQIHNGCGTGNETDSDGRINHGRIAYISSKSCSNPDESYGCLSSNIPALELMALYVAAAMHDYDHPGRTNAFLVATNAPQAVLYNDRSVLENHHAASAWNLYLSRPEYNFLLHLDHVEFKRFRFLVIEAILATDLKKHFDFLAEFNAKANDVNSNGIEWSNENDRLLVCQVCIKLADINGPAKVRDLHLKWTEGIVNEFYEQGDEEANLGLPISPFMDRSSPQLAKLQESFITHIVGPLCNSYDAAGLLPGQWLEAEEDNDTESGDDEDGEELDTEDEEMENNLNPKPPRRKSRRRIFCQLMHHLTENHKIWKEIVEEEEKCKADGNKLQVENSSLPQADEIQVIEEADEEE
In short: as §4

PDE4B = PDE4B (Homo sapiens, UniProt Q07343); experiment: Recombinant PDE isozyme assay; assay type: biochemical
In short: as §4

[8] = biological target: PDE5A (purified recombinant PDE5) (Homo sapiens, UniProt O76074); experiment: Recombinant PDE isozyme assay; assay type: biochemical
In short: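 IMAP fluorescence polarization assay run on recombinant enzyme per kit instructions. Substrates: TAMRA-cGMP or fluorescein-cAMP, each at 50 nmol/L final. Hydrolysed cyclic nucleotide binds immobilized metal coordination complexes, raising polarization.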

PDE6C = PDE6C (Homo sapiens, UniProt P51160); experiment: Recombinant PDE isozyme assay; assay type: biochemical
In short: as §4

PDE7A = PDE7A (Homo sapiens, UniProt Q13946); experiment: Recombinant PDE isozyme assay; assay type: biochemical
In short: as §4

PDE8A = PDE8A (Homo sapiens, UniProt O60658); experiment: Recombinant PDE isozyme assay; assay type: biochemical
In short: as §4

PDE9A = PDE9A (Homo sapiens, UniProt O76083); experiment: Recombinant PDE isozyme assay; assay type: biochemical
In short: as §4

PDE11A = PDE11A (Homo sapiens, UniProt Q9HCR9); experiment: Recombinant PDE isozyme assay; assay type: biochemical
PDE11A, sequence (Q9HCR9 whole entry): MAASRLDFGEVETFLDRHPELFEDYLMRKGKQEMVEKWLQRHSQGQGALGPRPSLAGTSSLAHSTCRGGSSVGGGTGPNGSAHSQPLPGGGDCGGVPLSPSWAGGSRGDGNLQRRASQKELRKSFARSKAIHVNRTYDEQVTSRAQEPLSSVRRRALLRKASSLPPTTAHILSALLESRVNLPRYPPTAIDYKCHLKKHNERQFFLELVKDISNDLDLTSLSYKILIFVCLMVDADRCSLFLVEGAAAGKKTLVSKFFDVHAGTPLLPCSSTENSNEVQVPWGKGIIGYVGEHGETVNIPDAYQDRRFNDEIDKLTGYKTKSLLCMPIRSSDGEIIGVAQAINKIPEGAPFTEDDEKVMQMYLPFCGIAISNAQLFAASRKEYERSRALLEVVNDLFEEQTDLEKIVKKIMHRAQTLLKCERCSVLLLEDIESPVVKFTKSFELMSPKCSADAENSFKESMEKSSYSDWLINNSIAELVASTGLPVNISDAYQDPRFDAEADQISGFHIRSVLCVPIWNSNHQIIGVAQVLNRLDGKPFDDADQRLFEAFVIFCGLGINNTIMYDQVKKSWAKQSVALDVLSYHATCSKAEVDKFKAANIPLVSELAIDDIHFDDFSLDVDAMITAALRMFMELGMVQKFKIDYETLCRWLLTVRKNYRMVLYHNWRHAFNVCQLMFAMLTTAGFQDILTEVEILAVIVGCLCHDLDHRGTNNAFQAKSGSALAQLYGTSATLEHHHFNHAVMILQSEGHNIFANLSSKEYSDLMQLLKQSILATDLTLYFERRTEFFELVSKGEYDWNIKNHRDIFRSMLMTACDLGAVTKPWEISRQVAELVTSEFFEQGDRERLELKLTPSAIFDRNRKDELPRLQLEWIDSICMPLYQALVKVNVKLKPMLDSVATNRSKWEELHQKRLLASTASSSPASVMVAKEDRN
In short: as §4

[9] = system: HCT 116 colon tumor cells; experiment: Growth assay; assay type: cell-based; conditions: Homo sapiens, HCT-116, read-out: growth inhibition IC50
In short: as §2

HT-29 colon tumor cells = experiment: Growth assay; assay type: cell-based; conditions: Homo sapiens, HT-29, read-out: growth inhibition IC50
In short: as §2

[10] = system: normal fetal human colonocytes (FHC); experiment: Growth assay; assay type: cell-based
[11] = system: intracellular cGMP in HEK293 cells; experiment: Intracellular cGMP levels; assay type: cell-based, human; conditions: HEK293, 50 μmol/L SNP plus 1, 3, or 10 μmol/L compound
[12] = system: PKG (VASP phosphorylation) in HT-29 cells; experiment: PKG activation; assay type: cell-based, human; conditions: HT-29, 5 μmol/L; remained elevated for 5 hours
[13] = system: nuclear β-catenin in HT-29 cells; experiment: Nuclear β-catenin levels; assay type: cell-based, human
In short: as §1

survivin in HT-29 cells = experiment: Survivin expression; assay type: cell-based, human; conditions: 10 μmol/L, slightly longer duration than β-catenin decrease
In short: as §1

[14] = system: cleaved caspase-3 in HT-29 cells; experiment: Caspase-3 cleavage; assay type: cell-based, human; conditions: HT-29, 10 μmol/L
In short: as §1

[15] = system: β-catenin–mediated Tcf transcriptional activity in HCT 116 cells; experiment: TOP/FOP-flash Tcf luciferase reporter assay; assay type: cell-based, human; conditions: HCT 116, 24 hours
In short: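 HCT 116 cells in 24-well plates were cotransfected with 0.1 μg TOP-flash (wild-type Tcf sites) or FOP-flash (mutated sites, nonspecific control) plus 0.1 μg β-galactosidase vector. After 24 h treatment with test compound, luciferase activity was measured and normalised to β-galactosidase activity.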

tumor cell growth = conditions: cited from earlier work
PDE5 = conditions: cited from earlier work

Nc1nc2c(nc(Br)n2[C@@H]2O[C@@H]3COP(=O)(O)O[C@H]3[C@H]2O)c(=O)[nH]1 [8-bromo-cGMP]
effect on β-catenin levels [1]: suppress β-catenin levels

CC1=C(CCNCc2ccccc2)c2cc(F)ccc2/C1=C\c1ccc([S+](C)[O-])cc1 (stereo not drawn) [SBA, (Z)-N-benzyl-2-(5-fluoro-2-methyl-1-(4-(methylsulfinyl)benzylidene)-1H-inden-3-yl)ethanamine]
IC50 [2]: 3 to 5 µM
IC50 (purified ovine COX-1): > 200 µM
IC50 (purified ovine COX-2): > 200 µM
suppression of PGE2 production ([3]; LPS 10 μg/mL, 24 hours treatment): ineffective
inhibition at 50 µM [4]: 86%
apoptotic (TUNEL-positive) cells ([5]; 50 μmol/L): 75%
IC50 [6]: 8 µM
IC50 [7]: > 200 µM
IC50 (PDE1A): > 100 µM
IC50 (PDE1A; read-out: cAMP IC50, PDE 1A, cAMP substrate): > 100 µM
IC50 (PDE1B): > 100 µM
IC50 (PDE1B; read-out: cAMP IC50, PDE 1B, cAMP substrate): > 100 µM
IC50 (PDE1C): > 100 µM
IC50 (PDE1C; read-out: cAMP IC50, PDE 1C, cAMP substrate): > 100 µM
IC50 (PDE2A): > 100 µM
IC50 (PDE2A; read-out: cAMP IC50, PDE 2A, cAMP substrate): > 100 µM
IC50 (PDE3A): > 100 µM
IC50 (PDE3A; read-out: cAMP IC50, PDE 3A, cAMP substrate): > 100 µM
IC50 (PDE3B): > 100 µM
IC50 (PDE3B; read-out: cAMP IC50, PDE 3B, cAMP substrate): > 100 µM
IC50 (PDE4B): 75 µM
IC50 [8]: 9 µM
IC50 (PDE6C): > 100 µM
IC50 (PDE7A): > 100 µM
IC50 (PDE8A): > 100 µM
IC50 (PDE9A): > 100 µM
IC50 (PDE11A): > 100 µM
IC50 (PDE11A; read-out: cAMP IC50, PDE 11A, cAMP substrate): > 100 µM
IC50 [9]: 5 µM
IC50 (HT-29 colon tumor cells): 5 µM
fold higher IC50 in FHC than in colon tumor cell lines ([10]; FHC vs HT-29 and HCT 116): > 6 fold
IC50 ([10]; Homo sapiens, read-out: growth inhibition IC50): 33 µM
effect on intracellular cGMP (luminescence) [11]: rapid and sustained increase in luminescence
time to increased phospho-VASP levels [12]: ≤ 1 h
time to reduced nuclear levels of β-catenin [13]: ≤ 1 h
expression of survivin (survivin in HT-29 cells): decreased
levels of cleaved caspase-3 [14]: increased
β-catenin–mediated Tcf transcriptional activity [15]: significant decrease

CSc1ccc(/C=C2/C(C)=C(CC(=O)O)c3cc(F)ccc32)cc1 [sulindac sulfide, Sulindac sulfide, reference compound]
IC50 [2]: 90 to 120 µM
IC50 (purified ovine COX-1; read-out: COX-1 inhibition IC50, purified ovine COX-1): 2 µM
IC50 ([3]; Homo sapiens, U-937, 24 h, read-out: suppression of PGE2 production IC50): 0.7 µM
apoptotic (TUNEL-positive) cells ([5]; 100 μmol/L): 12%
IC50 [6]: 49 µM
IC50 [7]: 133 µM

CN1CC(=O)N2[C@H](c3ccc4c(c3)OCO4)c3[nH]c4ccccc4c3C[C@@H]2C1=O [tadalafil]
concentrations required to inhibit tumor cell growth (tumor cell growth): micromolar levels
concentrations required to inhibit PDE5 in cell-free assays (PDE5): nanomolar levels

CCCc1nn(C)c2c(=O)[nH]c(-c3cc(S(=O)(=O)N4CCN(C)CC4)ccc3OCC)nc12 [sildenafil]
tumor cell growth inhibitory activity (tumor cell growth): completely inactive
